Source: ChEMBL document CHEMBL1124458, “Electrophilic derivatives of purines as irreversible inhibitors of A1 adenosine receptors” (J Med Chem, 1989)
pKi: −log10 of the molar value.

Assays:
[1] = target: T1, Adenosine receptor A1 (Rattus norvegicus) (UniProt P25099); experiment: Inhibition of [125I]-APNEA binding to adenosine A1 receptor of rat brain at 50 nM
T1 sequence (whole entry): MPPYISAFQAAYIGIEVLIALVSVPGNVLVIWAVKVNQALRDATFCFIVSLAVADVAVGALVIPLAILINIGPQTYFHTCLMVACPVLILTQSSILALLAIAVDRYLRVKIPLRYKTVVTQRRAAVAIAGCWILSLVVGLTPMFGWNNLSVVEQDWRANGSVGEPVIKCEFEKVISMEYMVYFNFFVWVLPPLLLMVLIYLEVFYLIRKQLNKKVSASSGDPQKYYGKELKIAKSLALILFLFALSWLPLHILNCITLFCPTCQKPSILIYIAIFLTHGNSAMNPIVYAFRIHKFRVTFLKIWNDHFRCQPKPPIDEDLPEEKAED
How it was run: (§1)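 Adenosine deaminase-treated rat cerebral cortex membranes were exposed to the ligand for 45 min at 37 °C. They were washed three times, held in buffer with 10⁻⁴ M IBMX for 18 h at 25 °C, washed and re-treated with deaminase. Residual sites were measured by 125I-APNEA saturation (0.1–2.5 nM) against untreated membranes carried through the same procedure.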

Adenosine receptor A1 [2] = target: T2, Adenosine receptor A1 (Rattus norvegicus, UniProt P25099); experiment: Affinity for adenosine A1 receptor using [3H]-N6 -(phenylisopropyl)-adenosine (R)-[3H]-PIA in rat brain.; format: tissue-based
T2 sequence (P25099 whole entry): T1 sequence (whole entry)
How it was run: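 Rat cerebral cortex membranes were incubated with 1 nM (R)-[3H]PIA and a range of competitor concentrations. Each point was run in triplicate, in at least three separate experiments.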

[3] = target: Adenosine receptors; A1 & A2 (Rattus norvegicus) (UniProt P29276+P25099+P30543); experiment: Relative affinities for Adenosine A2 and Adenosine A1 receptors; format: protein assay
[4] = target: T1, Adenosine receptor A1 (Rattus norvegicus); experiment: Percentage inhibition of [125I]-APNEA binding to adenosine A1 receptor from rat brain after 45 min incubation at 50 nM; how it was run: as §1
Adenosine A2 receptor [5] = target: T3, Adenosine A2 receptor (Rattus norvegicus, UniProt P29276+P30543); experiment: Inhibition of [3H]N-ethyladenosine-5'-uronamide binding to Adenosine A2 receptor of rat striatal membrane
Adenosine receptor A1 [6] = target: T2, Adenosine receptor A1; experiment: Affinity for adenosine A1 receptor using [3H]N6-(phenylisopropyl)adenosine (R)-[3H]-PIA as a radioligand in rat brain.; format: tissue-based
Adenosine A2 receptor [7] = target: T3, Adenosine A2 receptor; experiment: Inhibitory affinity for Adenosine A2 receptor using [3H]N-ethyladenosine-5'-uronamide; format: protein assay
[8] = target: T1, Adenosine receptor A1 (Rattus norvegicus); details: 50 nM
Adenosine receptor A1 [9] = target: T4, Adenosine receptor A1 (Bos taurus, UniProt P28190); experiment: Affinity for Adenosine A1 receptor using [125I]APNEA in calf brain.
T4 sequence (P28190 whole entry): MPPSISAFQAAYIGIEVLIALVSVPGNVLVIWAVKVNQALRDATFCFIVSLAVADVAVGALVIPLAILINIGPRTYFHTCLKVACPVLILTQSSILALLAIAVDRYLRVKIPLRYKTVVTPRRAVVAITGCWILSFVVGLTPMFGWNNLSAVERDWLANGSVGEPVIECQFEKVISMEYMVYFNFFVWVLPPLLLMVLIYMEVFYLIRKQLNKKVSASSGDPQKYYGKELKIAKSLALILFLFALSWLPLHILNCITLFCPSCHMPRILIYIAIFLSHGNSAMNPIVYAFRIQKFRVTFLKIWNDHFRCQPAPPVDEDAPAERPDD
How it was run: (§2)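 Bovine cerebral cortex membranes were pretreated with adenosine deaminase (0.5 unit/mL, 20 min, 37 °C). Membranes (40 µg) were incubated with 125I-APNEA and competitor for 1 h at 37 °C. Separation was by dilution in cold Tris-HCl/MgCl2/EDTA buffer, pH 8.26, with 0.02% Chaps, then glass-filter filtration and gamma counting. Nonspecific binding was defined with 10⁻⁵ M (R)-PIA.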

[10] = target: T1, Adenosine receptor A1 (Rattus norvegicus); experiment: Percentage inhibition of [125I]APNEA binding to adenosine A1 receptor from rat brain after 45 min incubation at 500 nM; how it was run: as §1
[11] = target: T1, Adenosine receptor A1 (Rattus norvegicus); details: 5 nM
[12] = target: T1, Adenosine receptor A1 (Rattus norvegicus); details: 5 nM; remark: listed apart in the source
[13] = target: T1, Adenosine receptor A1 (Rattus norvegicus); experiment: Percentage inhibition of [125I]-APNEA binding to Adenosine A1 receptor from rat brain after 45 min incubation at 50 nM
How it was run: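 Rat cerebral cortex membranes pretreated with adenosine deaminase (0.5 unit/mL, 20 min, 37 °C). Incubated with ligand at the stated concentration for 45 min at 37 °C, then washed three times in Tris/MgCl2/EDTA buffer pH 8.26 with 0.02% Chaps. Then 10⁻⁴ M IBMX for 18 h at 25 °C, washed twice and deaminase-treated again. Untreated membranes went through every step as controls.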

Adenosine receptor A1 [14] = target: T4, Adenosine receptor A1; experiment: Affinity for Adenosine A1 receptor using [N6-[(3-[125I]-iodo-4-aminophenyl)ethyl]adenosine in calf brain; format: tissue-based; how it was run: as §2

Row | Structure (SMILES) | inhibition [1] | pKi (Adenosine receptor A1 [6]) | Ratio [3] | other results
1 | O=C(Cc1ccc(NC(=O)Cc2ccc(Nc3ncnc4c3ncn4C3O[C@H](CO)[C@@H](O)[C@H]3O)cc2)cc1)NCC/N=C(\S)Nc1c(F)c(F)c(F)c(F)c1F (some centres undefined) |  |  |  | pKi (Adenosine receptor A1 [2]): 8.79
2 | CCCn1c(=O)c2nc(-c3ccc(OCC(=O)NCCNS(=O)(=O)c4cccc(S(=O)(=O)Cl)c4)cc3)[nH]c2n(CCC)c1=O |  |  | 42 | inhibition [4]: 23%; Ki (Adenosine A2 receptor [5]): 105 nM
3 | N#Cc1ccc(N/C(S)=N/CCNC(=O)Cc2ccc(NC(=O)Cc3ccc(Nc4ncnc5c4ncn5C4O[C@H](CO)[C@@H](O)[C@H]4O)cc3)cc2)cc1 (some centres undefined) |  |  |  | pKi (Adenosine receptor A1 [2]): 8.58
4 | CCCn1c(=O)c2nc(-c3ccc(OCC(=O)NCCNC(=O)C/N=C(\S)Nc4ccc(N=C=S)cc4)cc3)[nH]c2n(CCC)c1=O | 50% |  | 69 | Ki (Adenosine A2 receptor [7]): 472 nM
5 | CCCn1c(=O)c2[nH]c(-c3ccc(OCC(=O)NCCNC(=O)Cc4ccc(NC(=S)Nc5ccc(N=C=S)cc5)cc4)cc3)nc2n(CCC)c1=O |  | 7.60 |  | 
6 | CCCn1c(=O)c2nc(-c3ccc(OCC(=O)NCCNC(=O)Cc4ccc(N/C(S)=N/c5ccc(N=C=S)cc5)cc4)cc3)[nH]c2n(CCC)c1=O |  |  | 26.2 | Ki (Adenosine A2 receptor [5]): 655 nM; inhibition [8]: 20%
7 | O=C(Cc1ccc(NC(=O)Cc2ccc(Nc3ncnc4c3ncn4C3O[C@H](CO)[C@@H](O)[C@H]3O)cc2)cc1)NCCN=C=S (some centres undefined) |  | 8.35 |  | pKi (Adenosine receptor A1 [9]): 8.38
8 | CCCn1c(=O)c2nc(-c3ccc(OCC(=O)NCCN=C(S)Nc4cccc(N=C=S)c4)cc3)[nH]c2n(CCC)c1=O |  |  | 144 | inhibition [10]: 94%; Ki (Adenosine A2 receptor [5]): 343 nM; inhibition [11]: 49%; inhibition [12]: 67%
9 | CCCn1c(=O)c2nc(-c3ccc(OCC(=O)NCCN=C(S)Nc4ccc(N=C=S)cc4)cc3)[nH]c2n(CCC)c1=O | 29% |  | 48.6 | inhibition [10]: 73%; inhibition [13]: 63%; Ki (Adenosine A2 receptor [5]): 321 nM
10 | CCCn1c(=O)c2[nH]c(-c3ccc(OCC(=O)NCCNC(=O)CCCCCCC(=O)ON4C(=O)CCC4=O)cc3)nc2n(CCC)c1=O |  |  |  | pKi (Adenosine receptor A1 [14]): 7.64
11 | O=C(Cc1ccc(NC(=O)Cc2ccc(Nc3ncnc4c3ncn4C3O[C@H](CO)[C@@H](O)[C@H]3O)cc2)cc1)NCCNC(=S)Nc1ccc(N=C=S)cc1 (some centres undefined) |  | 9.33 |  | 
12 | O=C(Cc1ccc(NC(=O)Cc2ccc(Nc3ncnc4c3ncn4C3O[C@H](CO)[C@@H](O)[C@H]3O)cc2)cc1)NCC/N=C(\S)Nc1ccc(F)cc1 (some centres undefined) |  | 8.06 |  | 
13 | O=C(Cc1ccc(NC(=O)Cc2ccc(Nc3ncnc4c3ncn4C3O[C@H](CO)[C@@H](O)[C@H]3O)cc2)cc1)NCCNC(=S)Nc1ccc(Br)cc1 (some centres undefined) |  | 8.92 |  | 

Continued, in another order:

Row | inhibition [1] | pKi (Adenosine receptor A1 [6]) | Structure (SMILES) | Ratio [3] | other results
14 | 15% |  | CCCn1c(=O)c2nc(-c3ccc(OCC(=O)NCCNC(=O)c4ccc(CBr)cc4)cc3)[nH]c2n(CCC)c1=O |  | 
15 | 38% | 8.08 | O=C(CBr)NCCNC(=O)Cc1ccc(NC(=O)Cc2ccc(Nc3ncnc4c3ncn4C3O[C@H](CO)[C@@H](O)[C@H]3O)cc2)cc1 (some centres undefined) | 76 | Ki (Adenosine A2 receptor [7]): 202 nM
16 | 15% | 7.42 | CCCn1c(=O)c2nc(-c3ccc(OCC(=O)NCCNC(=O)CCCN4C(=O)C=CC4=O)cc3)[nH]c2n(CCC)c1=O |  | 
17 | 21% | 8.08 | O=C(Cc1ccc(Nc2ncnc3c2ncn3C2O[C@H](CO)[C@@H](O)[C@H]2O)cc1)ON1C(=O)CCC1=O (some centres undefined) |  | 
18 |  | 7.80 | CCCn1c(=O)c2nc(-c3ccc(OCC(=O)NCCN=C(S)Nc4ccc([N+](=O)[O-])cc4)cc3)[nH]c2n(CCC)c1=O |  | 
19 |  | 7.48 | CCCn1c(=O)c2nc(-c3ccc(OCC(=O)NCCN=C(S)Nc4ccc(OC)cc4)cc3)[nH]c2n(CCC)c1=O |  | 
